From PubChem
The full list was thinned out, with hits kept by preference.
Yeast life ext – yeast lifespan extension. inhibition of the nicotinamide effect, % at 10 µM. S. cerevisiae growth with nicotinamide, OD615; deaD strain in restrictive glucose medium. 130,000 tested, 0.68% active;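 active = inhibition above a set limit, placed 3 SD over the median of all compounds, cut at about 26% in these data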;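 note: 0% = nicotinamide-treated wells and 100% = cells grown without nicotinamide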
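Buffer or medium: CSMM-D glucose medium, restrictive; test system: modified budding yeast, DeaD strain; compound: single dose 10 µM compound, 0.25% DMSO; schedule: culture preincubation 4 h, compound exposure 48 h, both 30 °C; detection: optical density (absorbance) at 615 nm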
PostGolgi yeast – growth inhibition of a yeast mutant, post-Golgi transport screen | inhibition, % at 10 µM | post-Golgi transport phenotypic cell assay | 98,000 tested, 0.9% active;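 note: yeast cells grown in 1536-well plates; yeast grown about 18 h at 30C before absorbance read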
Yeast growth inh – chemicals that inhibit yeast BB579 growth in restrictive medium (lifespan-shortening candidates) | S. cerevisiae BB579 growth, OD615, 48 h | inhibition, % at 10 µM | 140,000 tested, 0.51% active;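 active = inhibition above a set limit, 3 SD over the mean compound inhibition, cut at about 44% in these data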
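System: Saccharomyces cerevisiae DeaD strain BB579, replicative lifespan model yeast. Buffer or medium: restrictive glucose-based CSMM-D medium. Doses: one dose, 10 µM compound with 0.25% DMSO. Timing: 4 h preincubation and 48 h exposure at 30 °C. Detection: turbidity as optical density at 615 nm. Benchmarks: amphotericin B 10 µg/mL, positive.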
PostGolgi ctrl – growth of the yeast control strain, post-Golgi counter-screen. efflux-deficient yeast background strain, growth absorbance A615, 16 h. inhibition, % at 10 µM. 98,000 tested, 5% active
Starred values were filed as active, the others as inactive. Cut-off read from the data, not from the text of the source, unless noted: active = inhibition above about 30%; inactive = the rest.

What do the screens show for `CCOC(=O)C(=O)/C(C#N)=C/Nc1ccccc1`?
Yeast life ext: -9; PostGolgi yeast: -10; Yeast growth inh: -35; PostGolgi ctrl: 11

Results for COC(=O)c1sccc1NC(=O)CN1CCN(c2ccc(F)cc2)CC1 ?
Yeast life ext: -6; PostGolgi yeast: -1; Yeast growth inh: -36; PostGolgi ctrl: 32*

How did CNC(=O)c1sccc1-n1cccc1 do in these assays?
Yeast life ext: -4; PostGolgi yeast: -1; Yeast growth inh: -17; PostGolgi ctrl: 2

What do the screens show for `Cc1c(C(=O)NCc2ccc3c(c2)OCO3)oc2ccc(S(=O)(=O)N3CCC(C)CC3)cc12`?
Yeast life ext: -6; PostGolgi yeast: -9; Yeast growth inh: -13; PostGolgi ctrl: -5

What do the screens show for `CC1(c2ccc(Cl)c(Cl)c2)NC(=S)N2C1NC(=S)N2c1ccccc1` (centres undefined)?
Yeast life ext: -8; PostGolgi yeast: -10; Yeast growth inh: -76; PostGolgi ctrl: 16

What do the screens show for `CCOc1ccc(NC(=O)CN2CCN(CC(=O)Nc3ccc(Cl)c(C(F)(F)F)c3)CC2)cc1`?
Yeast life ext: -4; PostGolgi yeast: -3; Yeast growth inh: -37; PostGolgi ctrl: 35*

Results for CC(=O)N(C)c1ccc(OCC(O)Cn2c3ccc(Cl)cc3c3cc(Cl)ccc32)cc1 (centres undefined) ?
Yeast life ext: -18; PostGolgi yeast: 73*; Yeast growth inh: -29; PostGolgi ctrl: 57*

Results for Cc1ccc(CNC(=O)c2sccc2-n2cccc2)cc1 ?
Yeast life ext: -4; PostGolgi yeast: 16; Yeast growth inh: -20; PostGolgi ctrl: 30*

What do the screens show for `CC(=O)Oc1ccc(Cl)cc1/C=C/c1ccc2ccccc2n1`?
Yeast life ext: -5; Yeast growth inh: -35

Results for CCCCOc1ccc(S(=O)(=O)Nc2cccnc2)cc1 ?
Yeast life ext: 0; PostGolgi yeast: 32*; Yeast growth inh: -16; PostGolgi ctrl: 14

What do the screens show for `CCCn1c(=S)[nH]c2cc(C(=O)N3CCc4ccccc43)ccc2c1=O`?
Yeast life ext: -5; PostGolgi yeast: -2; Yeast growth inh: -11; PostGolgi ctrl: 103*

Results for NS(=O)(=O)c1ccc(N2N=C(c3ccc(Br)cc3)CC2c2ccc(F)cc2)cc1 (centres undefined) ?
Yeast life ext: -12; PostGolgi yeast: 16; Yeast growth inh: -20; PostGolgi ctrl: 86*

What do the screens show for `Cn1c2ccc(F)cc2c2ncn(CCN3CCOCC3)c(=O)c21`?
Yeast life ext: -9; PostGolgi yeast: 33*; Yeast growth inh: -3; PostGolgi ctrl: 20

What do the screens show for `CCC(NC(=O)NCCCn1ccnc1)(C(F)(F)F)C(F)(F)F`?
Yeast life ext: -12; PostGolgi yeast: 0; Yeast growth inh: -12; PostGolgi ctrl: 12

Results for Cc1ccc(Cl)cc1N1CCN(c2cccc[n+]2C)CC1 ?
Yeast life ext: -3; Yeast growth inh: -25

Results for Cc1ccc(/C=C2/C(=O)N=C(N)N2C)s1 ?
Yeast life ext: 3; Yeast growth inh: -47

Results for Cc1ccc2[nH]c(=O)c(CN(CCO)Cc3nnnn3CCc3ccccc3)cc2c1 ?
Yeast life ext: 68*; PostGolgi yeast: 22; Yeast growth inh: -15; PostGolgi ctrl: 4

Results for CCNC(=S)NNC(=O)c1cc(-c2cc(C)ccc2C)nc2ccccc12 ?
Yeast life ext: -13; PostGolgi yeast: -2; Yeast growth inh: 10; PostGolgi ctrl: 2

Results for O=C(/C=C/c1cccc([N+](=O)[O-])c1)c1cccs1 ?
Yeast life ext: 28*; Yeast growth inh: -10

How did CCN(CC)C(=O)C(Sc1ccccc1)c1ccccc1 (centres undefined) do in these assays?
Yeast life ext: -8; PostGolgi yeast: 17; Yeast growth inh: -8; PostGolgi ctrl: -5

What do the screens show for `CS(=O)(=O)N1CCN(C(=O)c2ccncc2)CC1`?
Yeast life ext: -5; PostGolgi yeast: -7; Yeast growth inh: 11; PostGolgi ctrl: 5

What do the screens show for `CCOC(=O)CSc1nc(N)c(C#N)c(CC(C)C)c1C#N`?
Yeast life ext: -14; PostGolgi yeast: 1; Yeast growth inh: -49; PostGolgi ctrl: 40*

Results for Cc1cccc(C)c1OCC(O)Cn1c2ccccc2c2ccccc21 (centres undefined) ?
Yeast life ext: -5; PostGolgi yeast: -6; Yeast growth inh: -34; PostGolgi ctrl: 50*

Results for COc1cc2nc(C3CCC3)n(NC(=O)COc3ccccc3)c(=O)c2cc1OC ?
Yeast life ext: 53*; PostGolgi yeast: -7; Yeast growth inh: 8; PostGolgi ctrl: -7

How did CCCCOC1(c2ccccc2)NC(=S)NN=C1c1ccccc1 (centres undefined) do in these assays?
Yeast life ext: -2; PostGolgi yeast: -3; Yeast growth inh: -58; PostGolgi ctrl: 11

What do the screens show for `CC1CCN(S(=O)(=O)c2ccc3[nH]c(=O)cc(C(=O)O)c3c2)CC1`?
Yeast life ext: -11; PostGolgi yeast: -15; Yeast growth inh: -8; PostGolgi ctrl: 31*

What do the screens show for `O=C(CN1CCN(c2ncccn2)CC1)NCCC1=CCCCC1`?
Yeast life ext: 2; PostGolgi yeast: 17; Yeast growth inh: -17; PostGolgi ctrl: 4

What do the screens show for `O=C(COC(=O)c1cc(-c2ccc(Cl)s2)nc2ccccc12)NCc1ccco1`?
Yeast life ext: 1; PostGolgi yeast: -9; Yeast growth inh: -28; PostGolgi ctrl: 33*

How did COc1cnc(-c2ccccn2)nc1Sc1ccc(Cl)cc1 do in these assays?
Yeast life ext: 18; PostGolgi yeast: 3; Yeast growth inh: -22; PostGolgi ctrl: 35*

What do the screens show for `O=S(=O)(Nc1ccc(Cc2ccncc2)cc1)c1cccs1`?
Yeast life ext: 13; PostGolgi yeast: -2; Yeast growth inh: -13; PostGolgi ctrl: 9

Results for Cc1cc(C(=O)OCC(=O)NCc2ccco2)c(C)n1-c1ccc(F)cc1 ?
Yeast life ext: -3; PostGolgi yeast: -4; Yeast growth inh: -32; PostGolgi ctrl: 18

How did COc1cc(NC(=S)NC(=O)c2ccccc2F)ccc1NC(=O)c1ccco1 do in these assays?
Yeast life ext: 4; Yeast growth inh: -19

What do the screens show for `C/C(O)=c1/ccc2cccc3nc(C)nc1c23`?
Yeast life ext: -30; PostGolgi yeast: -2; Yeast growth inh: 69*; PostGolgi ctrl: 0

How did Clc1ccc(OCc2nnc(SCc3nnc(-c4ccccc4)o3)o2)c(Cl)c1 do in these assays?
Yeast life ext: -10; PostGolgi yeast: 5; Yeast growth inh: -40; PostGolgi ctrl: 41*

What do the screens show for `Clc1ccc2nc(SCc3nnc(-c4ccccc4)o3)[nH]c2c1`?
Yeast life ext: -14; PostGolgi yeast: -8; Yeast growth inh: -37; PostGolgi ctrl: 24

What do the screens show for `Cc1cccc(OC(=O)n2c(=S)oc3cc(Cl)ccc32)c1`?
Yeast life ext: 64*; Yeast growth inh: -10
